Assay results reported in ChEMBL document CHEMBL3244358, “Conformational analogues of antihypertensive agents related to guanethidine” (J Med Chem, 1977).
The source made the active and inactive calls. The calls are words filed in the database; no cut-off is given here.

Key:
Cavia porcellus [1] = species: Cavia porcellus; experiment: Antagonist activity at adrenergic receptor in guinea pig vas deferens assessed as inhibition of electrically-induced release of norepinephrine at 1 x 10^-4 M measured every 10 mins; format: tissue-based
Cavia porcellus [2] = species: Cavia porcellus; experiment: Antagonist activity at adrenergic receptor in guinea pig vas deferens assessed as inhibition of electrically-induced release of norepinephrine measured every 10 mins; format: tissue-based
Procedure, shortened: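 Isolated guinea pig vas deferens in Krebs solution, stimulated transmurally for 15 s every 4 min at 25-35 shocks/s, 0.1 ms pulses, supramaximal 110-120 V. Salts were dissolved in distilled water, with a fresh preparation for each drug. Responses were read at 10-min intervals. ID50, the bath concentration giving 50% inhibition, came from dose-response curves of at least three concentrations, as free base.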

Cavia porcellus [3] = species: Cavia porcellus; experiment: Equipotent molar ratio, ratio of compound ID50 to guanethidine ID50 for adrenergic receptor in guinea pig vas deferens assessed as inhibition of electrically-induced release of norepinephrine

Row | inhibition (Cavia porcellus [1]) | ID50 (Cavia porcellus [2]) | EPMR (Cavia porcellus [3]) | Structure (SMILES)
1 | inactive |  |  | N=C(N)N[C@H]1C[C@H]1c1ccccc1 (relative stereo)
2 |  | 7.3 µM | 3.65 | N=C(N)NC[C@@H]1C[C@H]1c1ccccc1
3 |  | 2 µM |  | N=C(N)NCCN1CCCCCCC1
4 |  | 2 ×10⁻⁵ M | 10 | N=C(N)NC1CCc2ccc([N+](=O)[O-])cc21 (stereo unspecified)
5 |  | 2.5 µM | 1.25 | N=C(N)NCC1Cc2ccccc21 (stereo unspecified)
6 | inactive |  |  | N=C(N)NC1Cc2ccccc2C1
7 |  | 5 µM | 2.5 | N=C(N)NCCc1ccc2ccccc2c1
8 |  | 5.8 µM | 2.9 | N=C(N)NC1CCc2ccccc21 (stereo unspecified)
9 |  | 1.2 ×10⁻⁵ M | 6 | N=C(N)NCCc1cccc2ccccc12
10 |  | 9.1 µM | 4.55 | N=C(N)NC[C@H]1C[C@H]1c1ccccc1 (relative stereo)
11 |  | 5.05 µM | 2.52 | N=C(N)N[C@@H]1C[C@H]1c1ccccc1
12 |  | 7.7 ×10⁻⁷ M | 0.39 | N=C(N)NC/C=C/C1CCCCC1
13 |  | 9.8 ×10⁻⁸ M | 0.049 | N=C(N)NC/C=C\C1CCCCC1
14 | inactive |  |  | COc1ccc2c(c1)CCC2NC(=N)N (stereo unspecified)
15 |  | 1.9 ×10⁻⁷ M | 0.095 | N=C(N)NCc1cccc2ccccc12
